Reference: ChEMBL document CHEMBL3421608, “Discovery and optimization of a novel series of Dyrk1B kinase inhibitors to explore a MEK resistance hypothesis” (J Med Chem, 2015)
In brackets after ≈: the same amount, converted by molar mass. Activity calls are given as the source filed them. No cut-off for these calls is given here.

What was measured:
[1] = biological target: Insulin-like growth factor 1 receptor (Homo sapiens, UniProt P08069); assay: Inhibition of human recombinant N-terminal His6-tagged IGF-1R using fluorescence substrate after 80 mins by caliper off-chip incubation mobility shift assay
[2] = biological target: Cyclin-dependent kinase 2 (Homo sapiens, UniProt P24941); assay: Inhibition of human recombinant full length C-terminal His6-tagged CDK2 expressed in baculovirus infected Sf21 insect cells using fluorescence substrate after 60 mins by caliper off-chip incubation mobility shift assay
[3] = Intrinsic clearance in Wistar Han rat hepatocytes assessed per 10^6 cells; format: ADME, cell-based, Hepatocyte; details: read-out: CLH
Outline: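 Intrinsic clearance in Wistar Han rat hepatocytes, expressed as μL/min/1 × 10⁶ cells.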

[4] = Clearance in Wistar Han rat plasma at 2 umol/kg; format: ADME, cell-free
[5] = Oral bioavailability in Wistar Han rat at 3 umol/kg; format: ADME, organism-based; details: in vivo
[6] = Aqueous solubility of the compound at pH 7.4; format: physicochemical; details: buffer
[7] = biological target: T1, Dual specificity tyrosine-phosphorylation-regulated kinase 2 (Homo sapiens, UniProt Q92630); assay: Inhibition of Dyrk2 (unknown origin)
T1 sequence (Q92630 whole entry): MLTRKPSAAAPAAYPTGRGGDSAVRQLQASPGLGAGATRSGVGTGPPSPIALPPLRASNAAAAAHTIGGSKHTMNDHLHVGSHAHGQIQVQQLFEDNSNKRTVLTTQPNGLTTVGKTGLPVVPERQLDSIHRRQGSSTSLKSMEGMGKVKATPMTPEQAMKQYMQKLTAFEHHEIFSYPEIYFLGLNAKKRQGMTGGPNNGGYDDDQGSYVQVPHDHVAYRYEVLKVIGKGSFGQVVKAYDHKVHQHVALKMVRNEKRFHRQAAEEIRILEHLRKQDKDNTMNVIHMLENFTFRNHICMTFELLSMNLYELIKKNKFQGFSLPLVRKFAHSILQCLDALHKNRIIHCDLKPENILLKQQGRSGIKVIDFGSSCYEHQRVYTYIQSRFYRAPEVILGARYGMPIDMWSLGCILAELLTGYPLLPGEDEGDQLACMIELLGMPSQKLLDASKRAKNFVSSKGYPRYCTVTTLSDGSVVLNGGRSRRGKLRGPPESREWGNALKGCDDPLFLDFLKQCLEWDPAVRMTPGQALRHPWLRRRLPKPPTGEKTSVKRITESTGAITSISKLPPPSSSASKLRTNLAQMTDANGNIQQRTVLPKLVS

A-375 = assay: Cytotoxicity against human A375 cells at 1.33 uM after 72 hrs by calcein green AM/propidium iodide staining-based assay in presence of AZD6244 relative to control; format: functional, cell-based
Outline: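 A375 melanoma cells treated with AZD6244 with or without Dyrk1B inhibitor at 1.33 μM for 72 h. Viability by calcein green AM and propidium iodide staining; percentage of dead cells is mean and SEM of at least two separate experiments.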

[8] = biological target: T2, Dual specificity tyrosine-phosphorylation-regulated kinase 1B (Homo sapiens, UniProt Q9Y463); assay: Inhibition of recombinant Dyrk1B (unknown origin) using FITC-Asp-His-Thr-Gly-Phe-Leu-Thr-Glu-Tyr-Val-Ala-Thr-Arg-NH2 as substrate after 60 mins
[9] = biological target: T2, Dual specificity tyrosine-phosphorylation-regulated kinase 1B; assay: Inhibition of human full length C-terminal c-Myc tagged Dyrk1B phosphorylation overexpressed in monkey COS1 cells after 5 hrs by ELISA; format: cell-based, COS-1
[10] = Permeability across human Caco2 cells; format: ADME, cell-based; details: caco-2

T2 sequence (Q9Y463 whole entry): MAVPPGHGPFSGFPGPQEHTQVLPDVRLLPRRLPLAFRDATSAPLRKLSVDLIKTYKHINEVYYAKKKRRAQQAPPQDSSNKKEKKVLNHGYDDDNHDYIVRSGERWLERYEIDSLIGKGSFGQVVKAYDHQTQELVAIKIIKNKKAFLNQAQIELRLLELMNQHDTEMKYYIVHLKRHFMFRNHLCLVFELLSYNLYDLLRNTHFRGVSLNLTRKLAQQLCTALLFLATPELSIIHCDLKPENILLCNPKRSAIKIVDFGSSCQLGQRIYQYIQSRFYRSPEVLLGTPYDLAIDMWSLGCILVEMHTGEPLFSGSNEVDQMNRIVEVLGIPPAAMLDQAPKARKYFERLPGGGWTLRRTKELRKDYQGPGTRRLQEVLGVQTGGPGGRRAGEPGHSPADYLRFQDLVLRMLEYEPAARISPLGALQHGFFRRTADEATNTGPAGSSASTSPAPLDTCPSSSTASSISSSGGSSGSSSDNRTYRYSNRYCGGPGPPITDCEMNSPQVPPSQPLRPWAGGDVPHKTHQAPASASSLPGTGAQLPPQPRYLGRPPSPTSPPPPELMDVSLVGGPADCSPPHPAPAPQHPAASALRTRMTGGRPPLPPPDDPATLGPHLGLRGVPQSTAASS
Sequence of Insulin-like growth factor 1 receptor (P08069 31-736 limits assumed): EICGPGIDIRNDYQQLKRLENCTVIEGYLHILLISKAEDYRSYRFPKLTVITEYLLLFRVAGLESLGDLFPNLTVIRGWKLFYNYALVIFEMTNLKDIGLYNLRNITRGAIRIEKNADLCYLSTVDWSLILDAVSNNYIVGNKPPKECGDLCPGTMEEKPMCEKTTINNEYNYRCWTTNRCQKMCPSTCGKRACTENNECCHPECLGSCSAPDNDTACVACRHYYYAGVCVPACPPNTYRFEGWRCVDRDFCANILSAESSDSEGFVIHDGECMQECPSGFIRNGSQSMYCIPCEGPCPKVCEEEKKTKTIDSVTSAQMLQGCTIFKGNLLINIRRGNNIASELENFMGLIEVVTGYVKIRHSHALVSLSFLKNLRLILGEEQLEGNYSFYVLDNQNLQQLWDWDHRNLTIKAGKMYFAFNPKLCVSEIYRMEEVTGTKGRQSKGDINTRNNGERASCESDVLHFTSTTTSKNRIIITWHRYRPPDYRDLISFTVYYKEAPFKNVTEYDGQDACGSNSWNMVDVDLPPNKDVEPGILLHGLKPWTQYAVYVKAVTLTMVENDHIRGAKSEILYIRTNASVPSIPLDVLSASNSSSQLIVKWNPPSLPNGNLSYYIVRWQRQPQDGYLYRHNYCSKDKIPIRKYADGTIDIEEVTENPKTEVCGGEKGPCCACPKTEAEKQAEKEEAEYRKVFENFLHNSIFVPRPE
Sequence of Insulin-like growth factor 1 receptor (P08069 741-1367 limits assumed): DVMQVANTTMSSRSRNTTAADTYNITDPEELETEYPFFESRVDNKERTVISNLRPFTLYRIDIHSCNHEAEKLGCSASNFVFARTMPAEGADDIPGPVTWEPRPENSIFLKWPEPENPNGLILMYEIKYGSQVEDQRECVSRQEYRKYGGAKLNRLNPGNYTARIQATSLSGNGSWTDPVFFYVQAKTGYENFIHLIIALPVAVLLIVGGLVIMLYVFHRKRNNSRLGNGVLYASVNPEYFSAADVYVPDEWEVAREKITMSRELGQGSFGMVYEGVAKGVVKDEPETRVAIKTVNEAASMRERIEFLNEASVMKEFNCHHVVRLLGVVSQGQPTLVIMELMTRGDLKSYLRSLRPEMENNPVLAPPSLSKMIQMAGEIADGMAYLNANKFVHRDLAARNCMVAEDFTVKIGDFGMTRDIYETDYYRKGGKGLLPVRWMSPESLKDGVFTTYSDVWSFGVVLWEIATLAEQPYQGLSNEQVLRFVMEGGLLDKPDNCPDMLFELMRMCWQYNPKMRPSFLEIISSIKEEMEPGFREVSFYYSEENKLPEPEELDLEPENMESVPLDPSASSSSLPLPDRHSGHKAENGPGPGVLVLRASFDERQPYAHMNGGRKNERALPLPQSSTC

SMILES | IC50 [1] [nM] | IC50 [2] [nM] | hepatocyte CLint [3] [µL/min/1e6 cells] | clearance [4] [mL/min/kg] | bioavailability [5] [%] | solubility [6] [µM] | IC50 [7] [nM] | Activity (A-375) | IC50 [8] [nM] | IC50 [9] [nM] | permeability [10]
COc1cc(N2CCN(C)CC2)ccc1Nc1nccc(-c2cn(C)c3cnccc23)n1 | 779 | 4470 | 18 | 27 | 22 | > 755 | 190 | inactive |  |  | 
Cn1cc(-c2ccnc(-c3ccc(S(C)(=O)=O)cc3)n2)c2ccncc21 | > 10000 | > 100000 | 8 | 23 | 37 | 2 (≈ 0.729 µg/mL) |  |  | 12 | 810 | permeable
